# Source: PubChem BioAssay (several laboratories)
# In the library only some 3.2% were active in any assay of this set; here they are far more common.
# SMARCA2 act = SMARCA2 (BRM) function activators, primary screen, cell-based, luminescence, high throughput; MG213 cells, MMTV-luciferase reporter, dexamethasone, overnight; activation, % at 9.1 µM; hit rate 1% among 370,000; AID 652017, 2013; in the data active = activation above about 7.8%;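 also: 0% = vehicle wells and 100% = reference activator wells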
# DAX1 inh-1 = DAX1 (NR0B1) inhibitors on StAR promoter, primary screen, cell-based, luminescence, SF-1 (NR5A1), full-length DAX-1; HEK293T StAR-luciferase reporter, SF-1/DAX-1 repression relief; inhibition, % at 6.8 µM; hit rate 1.1% among 370,000;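 active = inhibition above the mean over all tested compounds plus 3 SD, cut at about 3.6% in these data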;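 also: 0% = DAX-1 cells with DMSO and 100% = cells lacking DAX-1 with DMSO; higher inhibition means more luminescence from relief of DAX-1 repression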
# DAX1 inh-2 = DAX1 (NR0B1) inhibitors, primary screen, cell-based, HEK293, Gal4-DAX1, luciferase luminescence. Nuclear receptor subfamily 0 group B member 1 (Homo sapiens), P51843. HEK293 Gal4-DAX1 luciferase reporter. inhibition, % at 6.75 µM. hit rate 0.99% among 340,000. AID 504766, 2011;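 active = inhibition above the mean over all tested compounds plus 3 SD, cut at about 4.2% in these data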;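 also: 0% = DAX1-transfected cells with DMSO and 100% = empty-vector control cells with DMSO; inhibition shows as a rise in luminescence from relieved DAX1 repression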
# NR2E3 ag-1 = inhibitors of NR2E3-RetCOR corepressor binding, primary screen, NR2E3 agonist project, biochemical, TR-FRET, GST-NR2E3, biotin-RetCOR; AID 2300, 2010; hit rate 0.12% among 320,000; inhibition of corepressor binding, % at 4.78 µM; 1536-well;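 active = percent inhibition above the cutoff of mean plus 3 SD of all tested compounds, set per screening campaign, cut at about 20% in these data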;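 also: 0% = DMSO wells and 100% = biotin wells as full block of FRET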
# Target sequence (Q9Y5X4 whole entry, looked up): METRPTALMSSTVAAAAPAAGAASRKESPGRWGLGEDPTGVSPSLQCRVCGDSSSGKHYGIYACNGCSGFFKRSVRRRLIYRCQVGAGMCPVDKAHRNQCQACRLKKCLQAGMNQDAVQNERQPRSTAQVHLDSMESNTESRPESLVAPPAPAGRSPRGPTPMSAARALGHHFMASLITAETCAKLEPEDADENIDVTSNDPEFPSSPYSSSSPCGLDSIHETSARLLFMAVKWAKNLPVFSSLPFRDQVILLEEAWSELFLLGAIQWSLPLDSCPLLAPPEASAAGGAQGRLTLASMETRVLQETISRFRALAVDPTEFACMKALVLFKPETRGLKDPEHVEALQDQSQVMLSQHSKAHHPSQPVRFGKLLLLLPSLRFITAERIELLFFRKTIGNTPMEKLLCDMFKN
#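 Material: NR2E3–RetCOR corepressor complex / Incubation: Compound–protein incubation for 5 h at 4 °C / Dosing: compound at 4.8 µM, single dose / Detection: time-resolved FRET / Benchmarks: high control biotin, low control 0.6% DMSO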
# JMJD2C inh = inhibitors of GASC-1 histone demethylase, primary screen, biochemical, fluorescence, DELFIA europium | GST-JMJD2C(1-420) H3K9me3 demethylation | AID 2099, 2009 | Lysine-specific demethylase 4C (Homo sapiens), Q9H3R0 | hit rate 0.069% among 330,000 | inhibition, % at 2.35 µM;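 active = more than half of a compound's replicate wells show inhibition beyond 50%, single wells judged on their own value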;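 also: signal counts dimethyl H3K9 product captured on neutravidin plate; 0% = median of DMSO wells and 100% = 0.3 times that DMSO median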
# NR2E3 ag-2 = NR2E3 agonists in two-hybrid cells, primary screen, cell-based, luminescence, CHO-S, Gal4-NCOR/VP16-NR2E3. luciferase. hit rate 0.35% among 360,000. inhibition of corepressor binding, % at 3.98 µM. Photoreceptor-specific nuclear receptor (Homo sapiens), Q9Y5X4. AID 602229, 2012;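 active = inhibition above the mean of all tested compounds plus 3 SD, cut at about 70% in these data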;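 also: 0% = DMSO with NR2E3 transfected cells and 100% = cells lacking NR2E3 construct; higher means lower luciferase signal from less NR2E3 corepressor binding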
# SMARCA2 conf = SMARCA2 (BRM) function activators, confirmation, cell-based, luminescence, triplicate; activation, % at 9.1 µM; shares compounds with SMARCA2 act; hit rate 30% among 3,500; MG213 cells, MMTV-luciferase with dexamethasone, overnight; MG213 cells expressing E1A, Rb sequestered; DMSO wells 0%, reference activator 100%;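 active = activation above its plate's cutoff, the mean activation of tested wells plus 3 SD, cut at about 7.9% in these data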
# GAL4-VP16 Luc = GAL4-VP16 luciferase reporter activation, counter-screen for SMARCA2 (BRM) activator project, cell-based, pG5luc, luminescence, high throughput; shares compounds with SMARCA2 act; HEK293 GAL4-VP16 pG5luc reporter; scaled: DMSO wells 0%, SAHA wells 100%; activation, % at 9.1 µM; hit rate 41% among 3,500; AID 686939, 2013;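 active = activation above the solvent-only control well mean plus 3 SD, averaged across control plates, cut at about 5.2% in these data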
# * = called active by the depositor; . = not tested or not shown; ! = not confirmed by another sample.
SMILES,SMARCA2 act,DAX1 inh-1,DAX1 inh-2,NR2E3 ag-1,JMJD2C inh,NR2E3 ag-2,SMARCA2 conf,GAL4-VP16 Luc
COCCCNC(=O)C[C@H]1C[C@@]2(C(=O)OC)C(=C[C@H](C(C)(C)C)O[C@@H]2C)N(Cc2ccco2)C1=O,-1,0,.,.,.,.,.,.
COCc1ccc(C(=O)N(C)CC2CCCN(CCc3ccc(OC)cc3)C2)o1 (stereo not drawn),9.8*,4.5*,0,-4,0,-58,4,5
CCCCCN1CCCCC(NC(=O)C2CCCCC2)C1=O (stereo not drawn),-1,-2,.,.,.,.,.,.
COc1ccc2c(c1C)CCC(C)(C#N)C2=O (stereo not drawn),1,-1,2,.,.,23,.,.
CC(=O)c1cccc(NC(=S)NC(=O)c2ccc(Br)cc2)c1,1,1,-2,4,-4,6,.,.
COC(=O)c1ccc(NC(=O)Nc2ccc3c(c2)nc(C)n3C)cc1,4,-1,0,2,-6,-43,.,.
CCCS(=O)(=O)NC(=O)C1(C)CCCN(C(=O)c2ccccc2C(F)(F)F)C1 (stereo not drawn),8.1*,0,.,.,.,-18,2,2
Cc1cccc(C)c1Nc1nnc(SCC(=O)NCc2ccco2)s1,-2,0,-1,1,13,-32,.,.
COc1ccc(CN2C(=O)[C@@](O)(c3cccn3C)c3cc(F)ccc32)cc1,1,-1,.,.,.,.,.,.
N#Cc1cccc(CNCC(=O)N2CCC3(CC2)OCCO3)c1,-4,0,.,.,.,.,.,.
COc1ccc(C(=O)OCCN2CCN(C3CN(Cc4cn(Cc5ccccc5C(F)(F)F)nn4)S(=O)(=O)C3)CC2)cc1OC (stereo not drawn),2,-3,.,.,.,.,.,.
CN(C)CCN1C(=O)c2cccc3cc([N+](=O)[O-])cc(c23)C1=O,15*,-7,6.9*,.,.,-9,11*,7.2*
N/C(=N\OC(=O)c1ccc2c(c1)OCO2)c1ccc(Cl)cc1,8.9*,0,1,-3,9,-20,10*,6.8*
O=C(Nc1cccc(-c2ccc(N3CCCCC3)nn2)c1)C(F)(F)F,-3,1,-2,1,-2,-15,.,.
COC(=O)c1cccc(NC(=O)Cn2cnc3ccccc3c2=O)c1,13*,-1,0,5,5,-27,-5,-3
O=C(Nc1ccc(F)cc1)c1ccc2c(=O)n3c(nc2c1)CCCCC3,-1,0,2,1,3,-2,.,.
CC(C)(C(=O)c1ccccc1)/[N+]([O-])=C/c1ccc(F)cc1,9.8*,0,2,3,3,-10,-1,-1
O=C(/C=C/c1ccccc1[N+](=O)[O-])NCc1ccc(Cl)cc1,2,-1,0,2,9,-2,.,.
O=C(CSc1nnc(-c2ccccn2)n1-c1ccccc1)Nc1ccccc1-c1ccccc1,-6,-1,.,.,.,.,.,.
COc1ccc(-c2cc(NC=O)c3ncc(-c4ccc(OC)c(OC)c4)n3c2)cc1OC,13*,-2,.,.,.,22,15*,8.6*
Cc1ccc(NC(=O)N2CCc3ccccc3C2)cc1,8.9*,1,2,2,-2,-111,5,8.5*
